Sampled rows, rich in hits. Any-hit rate of the full collection: about 9.6%.
Ba/F3 V617F tox = reduced viability of JAK2V617F-dependent Ba/F3 cells, primary screen, JAK2V617F inhibitor project, cell-based, Ba/F3 EpoR-JAK2V617F, luminescence; ATP luminescence; inhibition, % at 5.6 µM; 220,000 compounds, 1.1% hits;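 active means inhibition above the campaign mean plus 3 SD over all tested compounds, cut at about 24% in these data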;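 further: cytokine-independent growth of Ba/F3 cells driven by EpoR plus mutant JAK2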
L major viab = Leishmania major promastigote growth inhibition, primary screen; 200,000 compounds, 9% hits; Leishmania major promastigotes, resazurin fluorescence viability; inhibition, % at 10 µM; in the data active means inhibition above about 50%;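 further: promastigotes grown with compound for 44 hours at 28 °C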
MT stabilize HCS = microtubule stabilizers in HeLa cells, primary screen, imaging, high-content imaging; AID 2205, 2009; % tubulin-high responders, % at 10 µM; HeLa tubulin immunostaining HCS, 24 h; share of cells brighter than vehicle mean+2SD; 200,000 compounds, 0.83% hits;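 active means plate Z-score above 3 for both tubulin-high and condensed-nucleus cell shares, with cell loss under 80%, at 10 µM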;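 further: anti alpha tubulin signal scored within the nucleus-defined area of each cell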
BaF3 tox = parental Ba/F3 cell viability inhibition, counter-screen for JAK2V617F inhibitor project, murine pro-B, CellTiter-Glo luminescence | inhibition, % at 5.6 µM | AID 1486, 2009 | CellTiter-Glo ATP luminescence | 220,000 compounds, 1.1% hits;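 active means inhibition above a per-campaign cutoff, the mean inhibition of all tested compounds plus 3 SD, cut at about 27% in these data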
APP transl inh = inhibitors of APP translation via 5'UTR reporter, primary screen, APP 5'UTR luciferase, SH-SY5Y cells; inhibition, % at 2 µM; 190,000 compounds, 0.82% hits; SH-SY5Y APP 5'UTR-luciferase reporter, luminescence; AID 1285, 2008;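 active means inhibition above a set limit, derived from the sample mean plus 3 SD, cut at about 45% in these data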
b-catenin transl = modulators of beta-catenin nuclear translocation, primary screen, imaging, HeLa cells, immunofluorescence, high-content; nuclear translocation activity, % at 5 µM; 190,000 compounds, 0.3% hits;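 active means nuclear translocation activity above 50% at 5 µM, with a well cell count of 50 or more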;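 further: per-cell ratio of nuclear to cytoplasmic median beta-catenin stain intensity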
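System: HeLa cells, endogenous beta-catenin; compound dosing: 5 µM primary single dose, 0.1% DMSO, 0.02–20 µM confirmation series; incubation: 24 h compound exposure at 37°C, 5% CO2; signal: beta-catenin immunofluorescence imaging with DAPI; evaluation: % activation, nuclear-to-cytoplasmic median beta-catenin signal ratio per cell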
Numbers stand for hits; n = inactive; x = no result given.

SMILES	Ba/F3 V617F tox	L major viab	MT stabilize HCS	BaF3 tox	APP transl inh	b-catenin transl
Cc1ccc(-c2cc(C(=O)N/N=C/c3c(C)nn(-c4ccccc4)c3C)n[nH]2)s1	74	58	n	82	92	122
O=C(Cn1cc2c(n1)CCCC2)N1CCc2ccccc21	n	n	n	n	n	n
Cc1cc2nc(CCN(Cc3cccnc3)C(=S)Nc3ccccc3)[nH]c2cc1C	n	91	n	n	n	n
Cn1c(=O)c2c(nc(SCC(=O)N(C3CCCCC3)C3CCCCC3)n2C)n(C)c1=O	n	n	n	n	n	x
COc1cc(/C=N/NC(=O)CCN2CCN(c3ccccc3)CC2)cc(OC)c1OC	n	n	n	n	n	x
COCCn1c(SCC(=O)NCc2ccc3c(c2)OCO3)nc2ccccc2c1=O	n	n	n	n	n	n
Cc1ccc(S(=O)(=O)NC(C(=O)Oc2cc3oc(=O)cc(C)c3cc2Cl)C(C)C)cc1 (centres undefined)	n	n	n	n	n	n
N#Cc1nc(-c2ccc(OCc3ccccc3Cl)cc2)oc1NCCCn1ccnc1	n	99	n	n	n	n
COC(=O)C1C(c2ccc(OC)cc2)C(C(=O)OC)S(=O)(=O)C(CCN2CCCCC2)S1(=O)=O (centres undefined)	n	n	n	n	n	n
Cc1nn(-c2ccccc2)c(C)c1/C=N/NC(=O)c1cc(C(C)(C)C)[nH]n1	n	n	n	n	n	n
Cc1cc(C(=O)Cn2ncc(Cl)c(Cl)c2=O)c(C)n1CC(F)(F)F	44	63	n	79	75	n
O=C1c2ccccc2-n2c1nc1ccccc1c2=O	n	100	n	n	n	n
COc1ccc(NC(=O)CSc2nc3c(c(=O)n2-c2ccc(F)cc2)SCC3)cc1	n	n	n	n	n	n
O=C(O)CC(NC(=O)C1c2ccccc2Oc2ccccc21)c1ccc(Cl)cc1 (centres undefined)	n	n	n	n	n	n
CSc1nc2c(c(=O)[nH]1)C(c1cccc(Br)c1)CC(=O)N2 (centres undefined)	n	n	n	n	n	n
Cc1ccc(OCCN2CCCCCC2)c(C)c1	n	96	n	n	n	n
CCN(CC)C(=O)C(=O)c1cccn1-c1ccccc1C#N	n	n	n	n	n	n
O=C(NC(N1CCOCC1)C(Cl)(Cl)Cl)c1cc([N+](=O)[O-])cc([N+](=O)[O-])c1 (centres undefined)	n	91.0	n	n	n	n
COC(=O)C(CCSC)NC(=O)c1cc2c(n(-c3ccccc3)c1=O)CC(C)(C)CC2=O (centres undefined)	n	84	n	n	n	x
CC1C(C)C(O)(c2ccccc2)CCN1C (centres undefined)	n	69	n	n	n	n
O=C(/C=C/c1cccs1)NC(=S)NNC(=O)c1ccccc1O	94	99	n	54	n	n
COc1ccc(NC(=O)Cn2nnc(-c3ccccc3NS(=O)(=O)c3ccc(OC)cc3)n2)cc1	78	69	n	66	89	x
CC(CCc1ccccc1)N1CCN(Cc2ccccc2)CC1 (centres undefined)	n	97	n	n	n	n
COC(C(=O)NC(C(C)C)C(C)C)c1ccccc1 (centres undefined)	n	n	n	n	n	n
CC(=O)c1sc(N/N=C2\CC3CCC2(C)C3(C)C)nc1C (centres undefined)	n	83	n	n	n	n
SMILES	Ba/F3 V617F tox	L major viab	MT stabilize HCS	BaF3 tox	APP transl inh	b-catenin transl
CCN(c1ccc(NC(=O)COC(=O)CCc2cc(OC)c(OC)c(OC)c2)cc1)C(C)C	n	n	n	80	n	n
CNS(=O)(=O)c1cnccc1N1CCN(C)CC1	n	n	n	n	n	x
COc1ccc(N2CCN(C(CNC(=O)C3CCCCC3)c3cccnc3)CC2)cc1 (centres undefined)	n	87	n	n	n	n
O=C(NC(=S)Nc1cccc(NC(=O)c2ccc(Cl)cc2Cl)c1)c1cccs1	n	n	n	n	n	x
COc1cc(CN2CC(C)OC(C)C2)cc(OC)c1 (centres undefined)	n	n	n	n	n	x
COc1cc(/C=C/C(=O)c2cccc([N+](=O)[O-])c2)cc(OC)c1OC	n	100.4	n	n	n	n
CCOC(=O)C1(Cc2ccc(Cl)cc2)CCN(Cc2nccn2CC)CC1	n	79	n	n	n	n
CCOC(=O)c1cc(=O)n(-c2ccc(Cl)cc2C)[nH]1	n	55.1	n	n	n	x
Cc1ccc(C)c(-c2[nH]ncc2CN2CCCC(CO)(Cc3ccccc3C)C2)c1 (centres undefined)	n	73	n	n	n	n
Cc1cccc(C)c1Nc1nnc(SCC(=O)Nc2cc(S(=O)(=O)N3CCCCC3)ccc2Cl)s1	n	50.2	n	n	n	n
CCCCNS(=O)(=O)c1ccc2nc(-c3cccnc3)cc(C(=O)NCCOC)c2c1	n	x	x	n	x	n
O=C(Cn1c2c(sc1=O)C1c3ccccc3OCC1CS2)Nc1ccc(Cl)c(Cl)c1 (centres undefined)	n	95.7	n	n	n	n
COc1ccc(Oc2ccc(S(=O)(=O)N3CCCCC3)cc2S(=O)(=O)N2CCCCC2)cc1	n	x	x	n	x	n
COc1cccc(/C=N/NC(=O)c2cc(-c3cccn3C)n[nH]2)c1O	n	98	n	n	n	n
c1ccc2c(c1)nc(N1CCCCC1)c1ccccc12	n	x	x	n	x	n
NC(=S)N/N=C/c1ccccc1OCc1cccc(Cl)c1	n	n	n	n	n	n
O=C(Cn1nc(-c2ccccc2)nc1-c1ccccc1)OC1CCCCC1	n	n	n	n	n	n
COc1ccc(NC(=O)N2CCN(S(C)(=O)=O)CC2)cc1	n	n	n	n	n	n
CCOC(=O)c1c(CSCc2ccccc2)oc2ccc(O)c(CN(C)C)c12	n	x	x	n	x	n
CC1(C)CC(=O)c2cc(C(=O)O)c(=O)n(-c3ccccc3)c2C1	n	n	n	n	n	n
Cc1ccccc1/C=N/Nc1ncnc2nc[nH]c12	n	x	x	n	x	n
CCOc1nc(NCCc2ccc(OC)c(OC)c2)nc(NC(C)(C)CO)n1	n	53	n	n	n	x
O=C1C(NS(=O)(=O)c2cccs2)=C(N2CCN(c3cccc(Cl)c3)CC2)C(=O)c2ccccc21	n	99	n	n	n	n
O=C(c1sc2ccccc2c1Cl)N(Cc1ccccc1)C1CCS(=O)(=O)C1 (centres undefined)	n	n	n	n	n	n
CCOc1ccc(-c2c(=O)n(OCc3ccccc3Br)c3ccccc3[n+]2[O-])c(OCC)c1	n	n	n	n	n	n
C/C(N=Nc1nc2ccccc2s1)=N\Nc1ccccc1O	n	x	x	n	x	n
CCOC(=O)c1c(NC(=O)CSc2nnc(-c3c[nH]c4ccccc34)n2C)sc2c1CCCC2	n	51.3	n	n	n	n
CCC(=O)Nc1ccccc1Sc1ncnc2scc(-c3ccccc3)c12	n	n	n	n	n	n
